Columns and labels:
Type in all cases: functional
NCI-H23 = test: Cytotoxicity against human NCI-H23 cells assessed as growth inhibition at 10 uM after 48 hrs by sulphorhodamine B assay; settings: NCI-H23, 48 h, read-out: GI
How it was run: (§1)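 NCI-60 one-dose screen per the NCI Drug Evaluation Branch protocol. Cells given a single 10 µM concentration with 48 h continuous exposure. Growth estimated by sulphorhodamine B protein assay. Result expressed as percentage growth inhibition relative to untreated growth.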

UACC-62 = test: Cytotoxicity against human UACC62 cells assessed as growth inhibition at 10 uM after 48 hrs by sulphorhodamine B assay; settings: UACC-62, 48 h, read-out: GI; how it was run: as §1
NCI/ADR-RES = test: Cytotoxicity against human NCI/ADR-RES cells assessed as growth inhibition at 10 uM after 48 hrs by sulphorhodamine B assay; settings: read-out: GI; how it was run: as §1
LOX IMVI = test: Cytotoxicity against human LOXIMVI cells assessed as growth inhibition at 10 uM after 48 hrs by sulphorhodamine B assay; settings: read-out: GI; how it was run: as §1
SK-OV-3 = test: Cytotoxicity against human SKOV3 cells assessed as growth inhibition at 10 uM after 48 hrs by sulphorhodamine B assay; settings: SK-OV-3, 48 h, read-out: GI; how it was run: as §1
NCI-H522 = test: Cytotoxicity against human NCI-H522 cells assessed as growth inhibition at 10 uM after 48 hrs by sulphorhodamine B assay; settings: NCI-H522, 48 h, read-out: GI; how it was run: as §1
SNB-19 = test: Cytotoxicity against human SNB19 cells assessed as growth inhibition at 10 uM after 48 hrs by sulphorhodamine B assay; settings: SNB-19, 48 h, read-out: GI; how it was run: as §1
SF-268 = test: Cytotoxicity against human SF268 cells assessed as growth inhibition at 10 uM after 48 hrs by sulphorhodamine B assay; settings: SF-268, 48 h, read-out: GI; how it was run: as §1
HCT-116 = test: Cytotoxicity against human HCT116 cells assessed as growth inhibition at 10 uM after 48 hrs by sulphorhodamine B assay; settings: HCT-116, 48 h, read-out: GI; how it was run: as §1
SK-MEL-5 = test: Cytotoxicity against human SK-MEL-5 cells assessed as growth inhibition at 10 uM after 48 hrs by sulphorhodamine B assay; settings: SK-MEL-5, 48 h, read-out: GI; how it was run: as §1
ACHN = test: Cytotoxicity against human ACHN cells assessed as growth inhibition at 10 uM after 48 hrs by sulphorhodamine B assay; settings: read-out: GI; how it was run: as §1
SK-MEL-2 = test: Cytotoxicity against human SK-MEL-2 cells assessed as growth inhibition at 10 uM after 48 hrs by sulphorhodamine B assay; settings: SK-MEL-2, 48 h, read-out: GI; how it was run: as §1
RPMI-8226 = test: Cytotoxicity against human RPMI8226 cells assessed as growth inhibition at 10 uM after 48 hrs by sulphorhodamine B assay; settings: RPMI-8226, 48 h, read-out: GI; how it was run: as §1
MOLT-4 = test: Cytotoxicity against human MOLT4 cells assessed as growth inhibition at 10 uM after 48 hrs by sulphorhodamine B assay; settings: MOLT-4, 48 h, read-out: GI; how it was run: as §1
DU-145 = test: Cytotoxicity against human DU145 cells assessed as growth inhibition at 10 uM after 48 hrs by sulphorhodamine B assay; settings: DU-145, 48 h, read-out: GI; how it was run: as §1
SNB-75 = test: Cytotoxicity against human SNB75 cells assessed as growth inhibition at 10 uM after 48 hrs by sulphorhodamine B assay; settings: SNB-75, 48 h, read-out: GI; how it was run: as §1
OVCAR-5 = test: Cytotoxicity against human OVCAR5 cells assessed as growth inhibition at 10 uM after 48 hrs by sulphorhodamine B assay; settings: OVCAR-5, 48 h, read-out: GI; how it was run: as §1
HCT-15 = test: Cytotoxicity against human HCT15 cells assessed as growth inhibition at 10 uM after 48 hrs by sulphorhodamine B assay; settings: HCT-15, 48 h, read-out: GI; how it was run: as §1
CAKI-1 = test: Cytotoxicity against human Caki1 cells assessed as growth inhibition at 10 uM after 48 hrs by sulphorhodamine B assay; settings: CAKI-1, 48 h, read-out: GI; how it was run: as §1
SR = test: Cytotoxicity against human SR cells assessed as growth inhibition at 10 uM after 48 hrs by sulphorhodamine B assay; settings: read-out: GI; how it was run: as §1
SF-295 = test: Cytotoxicity against human SF295 cells assessed as growth inhibition at 10 uM after 48 hrs by sulphorhodamine B assay; settings: SF-295, 48 h, read-out: GI; how it was run: as §1
A549 = test: Cytotoxicity against human A549 cells assessed as growth inhibition at 10 uM after 48 hrs by sulphorhodamine B assay; settings: A549, 48 h, read-out: GI; how it was run: as §1
U-251 = test: Cytotoxicity against human U251 cells assessed as growth inhibition at 10 uM after 48 hrs by sulphorhodamine B assay; settings: U-251, 48 h, read-out: GI; how it was run: as §1
MDA-MB-435 = test: Cytotoxicity against human MDA-MB-435 cells assessed as growth inhibition at 10 uM after 48 hrs by sulphorhodamine B assay; settings: MDA-MB-435, 48 h, read-out: GI; how it was run: as §1
HT-29 = test: Cytotoxicity against human HT-29 cells assessed as growth inhibition at 10 uM after 48 hrs by sulphorhodamine B assay; settings: HT-29, 48 h, read-out: GI; how it was run: as §1
HOP-92 = test: Cytotoxicity against human HOP92 cells assessed as growth inhibition at 10 uM after 48 hrs by sulphorhodamine B assay; settings: HOP-92, 48 h, read-out: GI; how it was run: as §1
HL-60(TB) = test: Cytotoxicity against human HL-60(TB) cells assessed as growth inhibition at 10 uM after 48 hrs by sulphorhodamine B assay; settings: HL-60, 48 h, read-out: GI
How it was run: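 NCI-60 one-dose primary screen run to the Drug Evaluation Branch protocol. Cells are exposed to a single 10 µM concentration for 48 h continuously, and growth is read by SRB protein assay. Data are reported as percent growth of treated cells, expressed as % growth inhibition.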

PC-3 = test: Cytotoxicity against human PC3 cells assessed as growth inhibition at 10 uM after 48 hrs by sulphorhodamine B assay; settings: PC-3, 48 h, read-out: GI; how it was run: as §1
RXF 393 = test: Cytotoxicity against human RXF393 cells assessed as growth inhibition at 10 uM after 48 hrs by sulphorhodamine B assay; settings: RXF 393, 48 h, read-out: GI; how it was run: as §1
OVCAR-4 = test: Cytotoxicity against human OVCAR4 cells assessed as growth inhibition at 10 uM after 48 hrs by sulphorhodamine B assay; settings: OVCAR-4, 48 h, read-out: GI; how it was run: as §1
A498 = test: Cytotoxicity against human A498 cells assessed as growth inhibition at 10 uM after 48 hrs by sulphorhodamine B assay; settings: A498, 48 h, read-out: GI; how it was run: as §1
M14 = test: Cytotoxicity against human M14 cells assessed as growth inhibition at 10 uM after 48 hrs by sulphorhodamine B assay; settings: M14, 48 h, read-out: GI; how it was run: as §1
[1] = Cytotoxicity against human EKVX cells assessed as growth inhibition at 10 uM after 48 hrs by sulphorhodamine B assay; settings: read-out: GI; how it was run: as §1
MCF7 = test: Cytotoxicity against human MCF7 cells assessed as growth inhibition at 10 uM after 48 hrs by sulphorhodamine B assay; settings: MCF7, 48 h, read-out: GI; how it was run: as §1
UO-31 = test: Cytotoxicity against human UO31 cells assessed as growth inhibition at 10 uM after 48 hrs by sulphorhodamine B assay; settings: UO-31, 48 h, read-out: GI; how it was run: as §1
K562 = test: Cytotoxicity against human K562 cells assessed as growth inhibition at 10 uM after 48 hrs by sulphorhodamine B assay; settings: K562, 48 h, read-out: GI; how it was run: as §1
MDA-MB-468 = test: Cytotoxicity against human MDA-MB-468 cells assessed as growth inhibition at 10 uM after 48 hrs by sulphorhodamine B assay; settings: MDA-MB-468, 48 h, read-out: GI; how it was run: as §1
CCRF-CEM = test: Cytotoxicity against human CCRF-CEM cells assessed as growth inhibition at 10 uM after 48 hrs by sulphorhodamine B assay; settings: read-out: GI; how it was run: as §1
IGROV-1 = test: Cytotoxicity against human IGROV1 cells assessed as growth inhibition at 10 uM after 48 hrs by sulphorhodamine B assay; settings: IGROV-1, 48 h, read-out: GI; how it was run: as §1
Hs-578T = test: Cytotoxicity against human Hs578T cells assessed as growth inhibition at 10 uM after 48 hrs by sulphorhodamine B assay; settings: read-out: GI; how it was run: as §1
T47D = test: Cytotoxicity against human T47D cells assessed as growth inhibition at 10 uM after 48 hrs by sulphorhodamine B assay; settings: read-out: GI; how it was run: as §1

## COc1ccc(-c2c3c(nc4nc[nH]c(=O)c24)C(C)CCC3)cc1 (stereo unspecified)
NCI-H23
  inhibition of growth at 10 µM: 13.8%
UACC-62
  inhibition of growth at 10 µM: < 10%
NCI/ADR-RES
  inhibition of growth at 10 µM: 20%
LOX IMVI
  inhibition of growth at 10 µM: < 10%
SK-OV-3
  inhibition of growth at 10 µM: < 10%
NCI-H522
  inhibition of growth at 10 µM: 20.8%
SNB-19
  inhibition of growth at 10 µM: < 10%
SF-268
  inhibition of growth at 10 µM: < 10%
HCT-116
  inhibition of growth at 10 µM: < 10%
SK-MEL-5
  inhibition of growth at 10 µM: < 10%
ACHN
  inhibition of growth at 10 µM: < 10%
SK-MEL-2
  inhibition of growth at 10 µM: < 10%
RPMI-8226
  inhibition of growth at 10 µM: < 10%
MOLT-4
  inhibition of growth at 10 µM: < 10%
DU-145
  inhibition of growth at 10 µM: < 10%
SNB-75
  inhibition of growth at 10 µM: 34.3%
OVCAR-5
  inhibition of growth at 10 µM: < 10%
HCT-15
  inhibition of growth at 10 µM: 13.7%
CAKI-1
  inhibition of growth at 10 µM: < 10%
SR
  inhibition of growth at 10 µM: < 10%
SF-295
  inhibition of growth at 10 µM: < 10%
A549
  inhibition of growth at 10 µM: < 10%
U-251
  inhibition of growth at 10 µM: 19%
MDA-MB-435
  inhibition of growth at 10 µM: < 10%
HT-29
  inhibition of growth at 10 µM: < 10%
HOP-92
  inhibition of growth at 10 µM: < 10%
HL-60(TB)
  inhibition of growth at 10 µM: < 10%
PC-3
  inhibition of growth at 10 µM: < 10%
RXF 393
  inhibition of growth at 10 µM: < 10%
OVCAR-4
  inhibition of growth at 10 µM: < 10%
A498
  inhibition of growth at 10 µM: < 10%
M14
  inhibition of growth at 10 µM: < 10%
[1]
  inhibition of growth at 10 µM: < 10%
MCF7
  inhibition of growth at 10 µM: < 10%
UO-31
  inhibition of growth at 10 µM: < 10%
K562
  inhibition of growth at 10 µM: < 10%
MDA-MB-468
  inhibition of growth at 10 µM: 21.5%
CCRF-CEM
  inhibition of growth at 10 µM: < 10%
IGROV-1
  inhibition of growth at 10 µM: < 10%
Hs-578T
  inhibition of growth at 10 µM: < 10%
T47D
  inhibition of growth at 10 µM: < 10%

## COc1ccc(-c2c3c(nc4ncn(N)c(=N)c24)C(C)CCC3)cc1 (stereo unspecified)
NCI-H23
  inhibition of growth at 10 µM: 14.4%
UACC-62
  inhibition of growth at 10 µM: 24%
NCI/ADR-RES
  inhibition of growth at 10 µM: < 10%
LOX IMVI
  inhibition of growth at 10 µM: < 10%
SK-OV-3
  inhibition of growth at 10 µM: < 10%
NCI-H522
  inhibition of growth at 10 µM: 26%
SNB-19
  inhibition of growth at 10 µM: < 10%
SF-268
  inhibition of growth at 10 µM: < 10%
HCT-116
  inhibition of growth at 10 µM: 22.3%
SK-MEL-5
  inhibition of growth at 10 µM: < 10%
ACHN
  inhibition of growth at 10 µM: 14.5%
SK-MEL-2
  inhibition of growth at 10 µM: 11%
RPMI-8226
  inhibition of growth at 10 µM: < 10%
MOLT-4
  inhibition of growth at 10 µM: < 10%
DU-145
  inhibition of growth at 10 µM: < 10%
SNB-75
  inhibition of growth at 10 µM: 14.3%
OVCAR-5
  inhibition of growth at 10 µM: < 10%
HCT-15
  inhibition of growth at 10 µM: 25%
CAKI-1
  inhibition of growth at 10 µM: 10%
SR
  inhibition of growth at 10 µM: < 10%
SF-295
  inhibition of growth at 10 µM: < 10%
A549
  inhibition of growth at 10 µM: < 10%
U-251
  inhibition of growth at 10 µM: 16.7%
MDA-MB-435
  inhibition of growth at 10 µM: 19%
HT-29
  inhibition of growth at 10 µM: < 10%
HL-60(TB)
  inhibition of growth at 10 µM: < 10%
PC-3
  inhibition of growth at 10 µM: < 10%
RXF 393
  inhibition of growth at 10 µM: < 10%
OVCAR-4
  inhibition of growth at 10 µM: 20%
A498
  inhibition of growth at 10 µM: < 10%
M14
  inhibition of growth at 10 µM: < 10%
[1]
  inhibition of growth at 10 µM: 21.5%
MCF7
  inhibition of growth at 10 µM: < 10%
UO-31
  inhibition of growth at 10 µM: < 10%
K562
  inhibition of growth at 10 µM: < 10%
MDA-MB-468
  inhibition of growth at 10 µM: < 10%
CCRF-CEM
  inhibition of growth at 10 µM: < 10%
IGROV-1
  inhibition of growth at 10 µM: < 10%
Hs-578T
  inhibition of growth at 10 µM: < 10%
T47D
  inhibition of growth at 10 µM: 18.1%
